Measured values reported in ChEMBL document CHEMBL1275400, “Design, synthesis, and DNA-binding of N-alkyl(anilino)quinazoline derivatives” (J Med Chem, 2010).
Active and inactive are the calls of the source. No cut-off for these calls is given here.

Experiments:
Calf thymus DNA [1] = test: Binding affinity to calf thymus DNA in BPE buffer assessed as change in melting temperature at drug/DNA base pair ratio 1; type: nucleic-acid assay; conditions: Bos taurus
How it was run: (§1)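 Melting curves are read at 260 nm in BPE buffer, pH 7.1 (6 mM Na2HPO4, 2 mM NaH2PO4, 1 mM EDTA), in Peltier-heated 10 mm quartz cuvettes. Temperature rises from 20 to 100 °C at 1 °C/min and is monitored with a platinum probe. Tm is taken as the midpoint of the hyperchromic transition.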

Nucleic Acid [2] = test: Binding affinity to poly(dA-dT)2 in BPE buffer assessed as change in melting temperature at drug/DNA base pair ratio 1; type: nucleic-acid assay; how it was run: as §1
Nucleic Acid [3] = test: Binding affinity to DNA assessed as inhibition of cleavage of DNA substrate up to 100 uM by Dnase1 footprinting assay; type: nucleic-acid assay
How it was run: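 DNase I is then added to a final concentration of about 0.01 unit/mL. Digestion runs 3 min and is stopped by freeze-drying. Protected sites are localized on the gel.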

[4] = biological target: T1, DNA topoisomerase 1 (Homo sapiens) (UniProt P11387); test: Inhibition of human recombinant topoisomerase 1-mediated supercoiled pUC19 DNA relaxation up to 100 uM […] by agarose gel electrophoresis analysis; conditions: in the assay text read “45 mins” for “2 hrs”
T1 sequence (whole entry): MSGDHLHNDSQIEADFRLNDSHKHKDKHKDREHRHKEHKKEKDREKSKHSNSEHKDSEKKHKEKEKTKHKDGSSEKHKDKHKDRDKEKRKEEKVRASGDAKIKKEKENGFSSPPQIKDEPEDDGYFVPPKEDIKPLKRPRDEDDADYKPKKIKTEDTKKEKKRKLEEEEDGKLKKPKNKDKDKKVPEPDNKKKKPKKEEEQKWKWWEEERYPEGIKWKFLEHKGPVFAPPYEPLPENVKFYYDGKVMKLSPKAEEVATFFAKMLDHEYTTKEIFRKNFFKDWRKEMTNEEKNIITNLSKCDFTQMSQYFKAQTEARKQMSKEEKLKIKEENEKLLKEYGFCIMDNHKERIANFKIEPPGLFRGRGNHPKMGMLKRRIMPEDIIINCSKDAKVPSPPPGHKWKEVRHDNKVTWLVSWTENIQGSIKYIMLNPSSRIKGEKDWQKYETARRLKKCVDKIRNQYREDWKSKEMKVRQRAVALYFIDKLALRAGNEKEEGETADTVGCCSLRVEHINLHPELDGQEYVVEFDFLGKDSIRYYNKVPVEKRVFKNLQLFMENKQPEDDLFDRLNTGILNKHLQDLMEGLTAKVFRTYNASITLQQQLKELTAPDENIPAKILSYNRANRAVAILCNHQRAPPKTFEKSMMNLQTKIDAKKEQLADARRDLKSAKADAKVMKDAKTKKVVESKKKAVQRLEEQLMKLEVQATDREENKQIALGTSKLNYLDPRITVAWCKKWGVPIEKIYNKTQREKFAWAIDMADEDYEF
How it was run: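 Supercoiled pUC19 (130 ng) is incubated with 4 units of recombinant human topoisomerase I for 45 min at 37 °C. The relaxation buffer is 50 mM Tris pH 7.8, 50 mM KCl, 10 mM MgCl2, 1 mM DTT and 1 mM EDTA, with graded drug. Reactions are stopped with 0.25% SDS and 250 μg/mL proteinase K. Samples are run on 1% agarose for 2 h at 120 V and stained with ethidium bromide.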

Calf thymus DNA [5] = test: Binding affinity to calf thymus DNA in BPE buffer at drug/DNA base pair ratio up to 10 by UV spectroscopic analysis; type: nucleic-acid assay; conditions: Bos taurus
How it was run: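 Absorption spectra are recorded in BPE buffer, pH 7.1, at a constant drug concentration of 20 μM. Aliquots of concentrated calf thymus DNA are added to cover a range of DNA-phosphate/drug ratios.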

Calf thymus DNA [6] = test: Binding affinity to calf thymus DNA at drug/DNA base pair ratio up to 4 by circular dichroism analysis; type: nucleic-acid assay; conditions: Bos taurus
How it was run: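 CD spectra are recorded in 1 mM sodium cacodylate buffer, pH 7.0, in 10 mm quartz cuvettes, averaging four scans. A 50 μM drug solution is diluted stepwise with 5 mM DNA. Alternatively, the drug–DNA complex at high P/D is diluted with pure ligand solution to reach the desired drug/DNA ratio.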

PC-3 = test: Antiproliferative activity against human PC3 cells after 72 hrs by MTS assay; type: functional, cell-based; conditions: PC-3, 72 h
HT-29 = test: Antiproliferative activity against human HT-29 cells after 72 hrs by MTS assay; type: functional, cell-based; conditions: HT-29, 72 h
MCF7 = test: Antiproliferative activity against human MCF7 cells after 72 hrs by MTS assay; type: functional, cell-based; conditions: MCF7, 72 h

Structure (SMILES) | ΔTm (Calf thymus DNA [1]) [°C] | ΔTm (Nucleic Acid [2]) [°C] | also measured
COc1cc2ncnc(N(CCN3CCCCC3)c3ccc(C)c(Br)c3)c2cc1OC | 13.5 | 27.7 | Activity (Nucleic Acid [3]): Active
COc1cc2ncnc(Oc3ccc(NC(=O)Nc4ccccc4)cc3)c2cc1OC | 0.4 | 0.5 | 
COc1cc2ncnc(N(C)c3cccc(F)c3)c2cc1OC | 7.3 | 9.8 | 
CCCCNC(=O)Nc1cccc(N(C)c2ncnc3cc(OC)c(OC)cc23)c1 | 5.7 | 8.1 | 
CN(c1ccc(F)c(Cl)c1)c1ncnc2cc3c(cc12)OCO3 | 2.8 | 4.6 | 
COc1ccc(NC(=O)Nc2ccc(Oc3ncnc4cc(OC)c(OC)cc34)cc2)cc1 | 0.3 | 0.5 | 
CCCCNC(=O)Nc1ccc(N(C)c2ncnc3cc(OC)c(OC)cc23)cc1 | 0.3 | 0.4 | 
COc1cc2ncnc(N(C)c3ccc(C)c(Cl)c3)c2cc1OC | 8.9 | 13.7 | 
COc1cc2ncnc(N(c3ccc(C)c(Br)c3)C(C)C)c2cc1OC | 5.8 | 12.4 | 
COc1cc2ncnc(Nc3cccc(F)c3)c2cc1OC | 0.2 | 0.4 | 
COc1cc2ncnc(N(C)c3cccc(Br)c3)c2cc1OC | 8.1 | 12.2 | inhibition [4]: inactive
Fc1cc(Br)ccc1Nc1ncnc2cc3c(cc12)OCO3 | 0.3 | 0.5 | 
COc1cc2ncnc(Nc3ccc(C)c(C(F)(F)F)c3)c2cc1OC | 0.4 | 0.5 | 
COc1cc2ncnc(N(C)c3ccc(Br)cc3F)c2cc1OC | 1.4 | 3.3 | 
COc1cc2ncnc(N(C)c3ccc(C)c(C(F)(F)F)c3)c2cc1OC | 7.8 | 11 | 
COc1cc2ncnc(N(C)c3cccc(Cl)c3)c2cc1OC | 7.7 | 12.4 | 
COc1cc2ncnc(N(C)c3ccc(C)c(F)c3)c2cc1OC | 7.3 | 11.3 | 
CCNC(=O)Nc1cccc(N(C)c2ncnc3cc(OC)c(OC)cc23)c1 | 5.2 | 7.9 | 
CCCN(c1ccc(C)c(Br)c1)c1ncnc2cc(OC)c(OC)cc12 | 7 | 12.6 | 
COc1cc2ncnc(N(C)c3ccc(C(F)(F)F)cc3)c2cc1OC | 6.5 | 9.1 | 
COc1cc2ncnc(Nc3ccc(C(F)(F)F)cc3)c2cc1OC | 0.1 | 0.5 | 
CCN(c1ccc(C)c(Br)c1)c1ncnc2cc(OC)c(OC)cc12 | 8.8 | 13.4 | 
COc1cc2ncnc(Nc3cccc(C)c3)c2cc1OC | 0.3 | 0.3 | 
COc1cc2ncnc(Nc3cccc(Br)c3)c2cc1OC | 0.2 | 0.4 | Activity (Calf thymus DNA [5]): Active; Activity (Calf thymus DNA [6]): Active; inhibition [4]: inactive; IC50 (PC-3): > 10 µM; IC50 (HT-29): 10.1 µM; IC50 (MCF7): 4.7 µM
COc1cc2ncnc(Nc3ccc(C)c(Br)c3)c2cc1OC | 0.2 | 0.4 | 
COc1cc2ncnc(N(CCN(C)C)c3ccc(C)c(Br)c3)c2cc1OC | 9.9 | 20 | 

Structure (SMILES) | ΔTm (Calf thymus DNA [1]) [°C] | ΔTm (Nucleic Acid [2]) [°C] | also measured
COc1cc2ncnc(N(C)c3cc(Br)ccc3Br)c2cc1OC | 1.6 | 3.3 | 
COc1ccc(NC(=O)Nc2cccc(N(C)c3ncnc4cc(OC)c(OC)cc34)c2)cc1 | 6.8 | 11 | 
COc1cc2ncnc(N(C)c3cccc(NC(=O)Nc4ccccc4)c3)c2cc1OC | 6 | 9.9 | 
COc1cc2ncnc(N(C)c3cccc(C)c3)c2cc1OC | 7.1 | 9.7 | 
COc1cc2ncnc(Nc3ccc(Br)cc3)c2cc1OC | 3.9 | 0.2 | 
COc1cc2ncnc(Nc3ccc(F)c(Cl)c3)c2cc1OC | 0.2 | 0.4 | 
COc1cc2ncnc(N(Cc3ccccc3)c3ccc(C)c(Br)c3)c2cc1OC | 6.5 | 9.6 | 
COc1cc2ncnc(Oc3ccc(F)c(Cl)c3)c2cc1OC | 1.2 | 0.5 | 
Fc1ccc(Nc2ncnc3cc4c(cc23)OCO4)cc1Cl | 0.3 | 0.4 | 
COc1cc2ncnc(N(C)c3cccc(C(F)(F)F)c3)c2cc1OC | 5.8 | 9.5 | 
COc1cc2ncnc(N(C)c3ccc(Br)cc3)c2cc1OC | 6 | 10.8 | 
COc1cc2ncnc(Oc3ccc(Br)cc3F)c2cc1OC | 0.8 | 0.5 | 
COc1cc2ncnc(Nc3cccc(Cl)c3)c2cc1OC | 1.8 | 0.3 | 
COc1cc2ncnc(Oc3cccc(NC(=O)Nc4ccccc4)c3)c2cc1OC | 0.4 | 0.5 | 
COc1cc2ncnc(Nc3cccc(C(F)(F)F)c3)c2cc1OC | 0.2 | 0.5 | 
COc1cc2ncnc(N(C)c3ccc(F)c(Cl)c3)c2cc1OC | 6.1 | 10.5 | 
COc1cc2ncnc(Nc3ccc(Br)cc3F)c2cc1OC | 0.1 | 0.3 | 
COc1cc2ncnc(Nc3ccc(C)c(F)c3)c2cc1OC | 0.2 | 0.5 | 
COc1cc2ncnc(N(C)c3cccc(NC(=O)NC4CCCCC4)c3)c2cc1OC | 5.7 | 9.7 | 
COc1cc2ncnc(N(C)c3cccc(NC(=O)Nc4ccc(F)c(Cl)c4)c3)c2cc1OC | 7.7 | 10.5 | 
COc1cc2ncnc(Oc3cccc(Br)c3)c2cc1OC | 0.7 | 0.7 | 
COc1cc2ncnc(Nc3cc(Br)ccc3Br)c2cc1OC | 0.4 | 0.5 | 
CN(c1ccc(Br)cc1F)c1ncnc2cc3c(cc12)OCO3 | 3.6 | 4.2 | 
COc1ccc(NC(=O)Nc2cccc(Oc3ncnc4cc(OC)c(OC)cc34)c2)cc1 | 0.2 | 0.3 | 
COc1cc2ncnc(Nc3ccc(C)c(Cl)c3)c2cc1OC | 0.3 | 0.4 | 
COc1cc2ncnc(N(C)c3ccc(NC(=O)Nc4ccccc4)cc3)c2cc1OC | 0.4 | 0.6 | 
